Data published in ChEMBL document CHEMBL1152868, “Activation of aldehyde dehydrogenase-2 reduces ischemic damage to the heart” (Science, 2008).
Activity calls are given as the source filed them. No cut-off for these calls is given here.

How the values were obtained:
[1] = target: T1, Aldehyde dehydrogenase, mitochondrial (Homo sapiens) (UniProt P05091); experiment: Activation of wild type human recombinant ALDH2*1 expressed Escherichia coli BL21 cells at 10 uM relative to control
T1 sequence (whole entry): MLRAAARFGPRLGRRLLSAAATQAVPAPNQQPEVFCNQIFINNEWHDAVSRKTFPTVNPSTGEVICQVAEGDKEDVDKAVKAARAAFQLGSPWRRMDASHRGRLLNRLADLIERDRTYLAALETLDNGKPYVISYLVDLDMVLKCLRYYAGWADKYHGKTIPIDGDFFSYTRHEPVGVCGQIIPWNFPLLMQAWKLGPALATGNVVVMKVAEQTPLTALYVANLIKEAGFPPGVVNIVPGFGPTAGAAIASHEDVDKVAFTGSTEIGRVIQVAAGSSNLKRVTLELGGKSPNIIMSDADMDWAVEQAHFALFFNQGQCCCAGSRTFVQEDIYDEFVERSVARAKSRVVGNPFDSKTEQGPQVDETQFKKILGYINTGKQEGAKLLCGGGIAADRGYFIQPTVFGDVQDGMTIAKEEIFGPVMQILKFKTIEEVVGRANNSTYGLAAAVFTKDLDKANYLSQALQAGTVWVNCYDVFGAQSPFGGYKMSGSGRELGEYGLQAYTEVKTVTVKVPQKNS

BL21 [2] = experiment: Activation of human recombinant ALDH2*2 E487K mutant expressed Escherichia coli BL21 cells at 10 uM relative to control
Rattus norvegicus [3] = experiment: Cardiac protection in Wistar rat assessed as decrease in infarct size at 5 ug/min/kg for 13 hrs prolonged treatment terminated 3 hrs before ischemia; format: functional; design: scale not given: the % may be the effect or the level left
BL21 [4] = experiment: Increase in human recombinant ALDH2*1/*2 E487K mutant heterotetramer activity expressed in Escherichia coli BL21 cells using wild type and mutant allele
Summary of the method: (§1)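 Recombinant human ALDH2 proteins (wild type, heterozygous and homozygous mutant forms), 20μg each, assayed for enzymatic activity with 100 μM activator present; activity expressed as percent of untreated control; n=3.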

[5] = target: T1, Aldehyde dehydrogenase, mitochondrial (Homo sapiens); experiment: Activation of human ALDH2 assessed as phosphorylated enzyme at 20 uM in presence of rat PKCepsilon by spectrophotometry
[6] = target: T2, Aldehyde dehydrogenase 1A1 (Homo sapiens) (UniProt P00352); experiment: Effect on human recombinant his-tagged cytosolic ALDH1A1 activity expressed in Escherichia coli BL21 cells at 100 uM
T2 sequence (whole entry): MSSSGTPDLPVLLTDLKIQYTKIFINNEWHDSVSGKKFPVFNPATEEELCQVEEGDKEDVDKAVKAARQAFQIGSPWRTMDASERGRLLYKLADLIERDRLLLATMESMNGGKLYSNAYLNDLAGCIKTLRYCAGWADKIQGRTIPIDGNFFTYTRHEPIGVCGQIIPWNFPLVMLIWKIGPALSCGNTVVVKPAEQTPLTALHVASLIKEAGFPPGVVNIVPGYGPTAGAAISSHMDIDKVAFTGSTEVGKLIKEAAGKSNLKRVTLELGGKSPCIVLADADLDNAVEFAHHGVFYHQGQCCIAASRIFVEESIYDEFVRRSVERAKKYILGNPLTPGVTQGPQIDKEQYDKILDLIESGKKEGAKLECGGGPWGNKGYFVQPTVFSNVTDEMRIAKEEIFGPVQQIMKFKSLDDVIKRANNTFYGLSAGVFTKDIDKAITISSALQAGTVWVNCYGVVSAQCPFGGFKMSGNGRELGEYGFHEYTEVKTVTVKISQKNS

[7] = target: T1, Aldehyde dehydrogenase, mitochondrial (Homo sapiens); experiment: Activation of human ALDH2 assessed as phosphorylated enzyme at 20 uM in absence of rat PKCepsilon by spectrophotometry
Rattus norvegicus [8] = experiment: Toxicity in Wistar rat assessed as histopathology at 6 mg/kg/day for 1 week; format: organism-based; details: in vivo, 168 h
Heart [9] = experiment: Ex vivo cardiac protection in Langendorff perfused Wistar rat heart assessed decrease in myocardial infarct size at 20 uM treated […] ischemia followed by 60 mins reperfusion by TTC staining; format: functional; design: scale not given: the % may be the effect or the level left
Summary of the method: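 Langendorff-perfused rat hearts pretreated 10 min with 20 μM drug or vehicle, then 35 min ischemia and 60 min reperfusion. Infarct size assessed by TTC staining of cross-sectional slices; n=7 hearts per group.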

Rattus norvegicus [10] = experiment: Reduction of cardiac damage in acute myocardial infarction Wistar rat model assessed as decrease in infarct size at 8.5 mg/kg treated before left anterior descending coronary artery ligation measured after 35 mins of ischemia followed by 60 mins reperfusion by TTC staining; format: functional, Myocardium; design: scale not given: the % may be the effect or the level left
Summary of the method: (§2)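 In vivo: 8.5 mg/kg injected into left ventricle five minutes before ischemia; 35 min ischemia then 60 min reperfusion; infarct size of left ventricular free wall expressed as percent, n=7.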

Heart [11] = experiment: Ex vivo cardiac protection in Langendorff perfused Wistar rat heart assessed decrease of CPK release at 20 uM treated 35 mins before ischemia followed by 60 mins reperfusion; format: functional; design: scale not given: the % may be the effect or the level left
BL21 [12] = experiment: Increase in human recombinant ALDH2*2 E487K mutant activity expressed in Escherichia coli BL21 cells; summary of the method: as §1
[13] = target: T1, Aldehyde dehydrogenase, mitochondrial (Homo sapiens); experiment: Increase in wild type human recombinant ALDH2*1/*1 homotetramer activity expressed in Escherichia coli BL21 cells using wild type allele relative to basal activity; summary of the method: as §1
Rattus norvegicus [14] = experiment: Toxicity in Wistar rat assessed as blood parameters at 6 mg/kg/day for 1 week; format: organism-based; details: in vivo, 168 h
Rattus norvegicus [15] = experiment: Reduction of cardiac damage in acute myocardial infarction Wistar rat model assessed as decrease in myocardial infarction at 8.5 mg/kg treated 5 mins before ischemia by TTC staining; format: functional, Myocardium; design: scale not given: the % may be the effect or the level left; summary of the method: as §2
[16] = Effect on alcohol dehydrogenase 1 activity at 100 uM
Rattus norvegicus [17] = experiment: Induction of cell-stress in Wistar rat heart assessed as JNK activation at 8.5 mg/kg after ischemia followed by reperfusion by occluding left anterior descending coronary artery ligation for 35 mins by Western blot analysis; format: functional, organism-based; design: dose 8.5 mg/kg
Summary of the method: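 In vivo rat model: 8.5 mg/kg given into the left ventricle five minutes before 35 min ischemia, followed by 60 min reperfusion.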

Rattus norvegicus [18] = experiment: Induction of cell-stress in Wistar rat heart assessed as JNK activation at 8.5 mg/kg after 5 mind by Western blot analysis; format: functional, organism-based; design: dose 8.5 mg/kg
[19] = target: T3, Aldehyde dehydrogenase X, mitochondrial (Homo sapiens) (UniProt P30837); experiment: Effect on human recombinant his-tagged mitochondrial ALDH5 activity expressed in Escherichia coli BL21 cells at 100 uM
T3 sequence (whole entry): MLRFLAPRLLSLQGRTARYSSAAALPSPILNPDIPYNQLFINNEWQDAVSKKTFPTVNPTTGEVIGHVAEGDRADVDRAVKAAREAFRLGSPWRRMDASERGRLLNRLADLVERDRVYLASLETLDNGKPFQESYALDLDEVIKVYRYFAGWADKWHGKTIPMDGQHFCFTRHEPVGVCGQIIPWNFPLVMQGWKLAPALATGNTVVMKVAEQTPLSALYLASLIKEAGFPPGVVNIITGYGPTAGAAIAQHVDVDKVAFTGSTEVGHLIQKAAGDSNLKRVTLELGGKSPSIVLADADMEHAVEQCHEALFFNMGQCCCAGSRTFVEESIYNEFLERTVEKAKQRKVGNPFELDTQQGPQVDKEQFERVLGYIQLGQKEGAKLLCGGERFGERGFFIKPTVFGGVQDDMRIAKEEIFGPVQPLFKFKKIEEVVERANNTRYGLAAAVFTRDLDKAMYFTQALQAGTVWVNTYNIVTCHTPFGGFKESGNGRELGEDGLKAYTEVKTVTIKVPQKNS

[20] = target: T4, Aldehyde dehydrogenase, mitochondrial (Rattus norvegicus) (UniProt P11884); experiment: Induction of ALDH2 activity in langendorff perfused ischemic Wistar rat heart homogenate assessed as NADH level in per mg of protein at 1 uM after 10 mins by spectrophotometry; format: tissue-based
T4 sequence (whole entry): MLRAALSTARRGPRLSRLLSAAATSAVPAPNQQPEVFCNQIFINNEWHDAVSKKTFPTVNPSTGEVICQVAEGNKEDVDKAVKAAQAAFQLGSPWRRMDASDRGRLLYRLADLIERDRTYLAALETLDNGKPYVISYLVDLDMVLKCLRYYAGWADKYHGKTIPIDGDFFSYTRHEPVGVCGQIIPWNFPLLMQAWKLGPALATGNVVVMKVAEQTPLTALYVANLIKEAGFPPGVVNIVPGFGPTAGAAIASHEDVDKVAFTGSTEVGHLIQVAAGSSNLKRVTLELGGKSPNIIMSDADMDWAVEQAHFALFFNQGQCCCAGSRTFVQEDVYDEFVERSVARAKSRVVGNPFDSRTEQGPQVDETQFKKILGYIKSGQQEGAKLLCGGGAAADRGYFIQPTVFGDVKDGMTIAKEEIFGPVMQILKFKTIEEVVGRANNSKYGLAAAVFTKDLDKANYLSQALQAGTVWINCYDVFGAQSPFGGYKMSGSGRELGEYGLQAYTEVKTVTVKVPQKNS
Summary of the method: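 Rat hearts on a Langendorff apparatus perfused with oxygenated Krebs-Henseleit buffer containing 1μM εPKC agonist peptide for 10 min, then subjected to ischemia; ALDH activity measured in heart homogenates.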

Heart [21] = experiment: Cardiac protection in Langendorff perfused ischemic Wistar rat heart assessed as reduction of infarct size at 1 uM for 10 mins by TTC staining; format: functional; design: scale not given: the % may be the effect or the level left

Compound `O=C(NCc1ccc2c(c1)OCO2)c1c(F)cccc1F` has an Activity [1] of 41% and an Activity (BL21 [2]) of 330%.

In the case of `O=[N+]([O-])OCC(CO[N+](=O)[O-])O[N+](=O)[O-]` [NITROGLYCERIN], the Activity (Rattus norvegicus [3]) is reported as 33%.

In the case of `O=C(NCc1ccc2c(c1)OCO2)c1c(Cl)cccc1Cl`, the fold change (FC) (BL21 [4]) is reported as 2.2, the Activity [5] is reported as 100% and the Activity [6] is reported as “inactive”. For the same compound, the Activity [1] was 65%, the Activity [7] was 90% and the Activity (Rattus norvegicus [8]) was “Non-toxic”. The Activity (Heart [9]) was 26%, the Activity (Rattus norvegicus [10]) was 43% and the Activity (Heart [11]) was 24%. The fold change (FC) (BL21 [12]) was 11, the fold change (FC) [13] was 2.1 and the Activity (Rattus norvegicus [14]) was “Non-toxic”. For the same compound, the Activity (Rattus norvegicus [15]) was 60%, the Activity (BL21 [2]) was 900% and the Activity [16] was “inactive”. For the same compound, the Activity (Rattus norvegicus [17]) was “inactive”, the Activity (Rattus norvegicus [18]) was “inactive” and the Activity [19] was “inactive”.

For `O=C(NCc1ccc2c(c1)OCO2)c1ccccc1Br`, the Activity [1] was 56% and the Activity (BL21 [2]) was 550%.

H-HDAPIGYD-OH showed an Activity [20] of 3.2 µmol/min and an Activity (Heart [21]) of 23%.
